# NPY2 pot ag = NPY-Y2 potentiators or agonists, primary screen, cell-based; activation, % at 3.6 µM; AID 1359, 2008; 0.45% of 220,000 active; cells expressing NPY-Y2, potentiator/agonist read-out; in the data active means activation above about 27%;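 further: cells stimulated with NPY near EC25 plus isoproterenol at EC100; 0% = vehicle plus submaximal agonist and 100% = vehicle plus saturating agonist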
# Target sequence (P49146 whole entry, looked up): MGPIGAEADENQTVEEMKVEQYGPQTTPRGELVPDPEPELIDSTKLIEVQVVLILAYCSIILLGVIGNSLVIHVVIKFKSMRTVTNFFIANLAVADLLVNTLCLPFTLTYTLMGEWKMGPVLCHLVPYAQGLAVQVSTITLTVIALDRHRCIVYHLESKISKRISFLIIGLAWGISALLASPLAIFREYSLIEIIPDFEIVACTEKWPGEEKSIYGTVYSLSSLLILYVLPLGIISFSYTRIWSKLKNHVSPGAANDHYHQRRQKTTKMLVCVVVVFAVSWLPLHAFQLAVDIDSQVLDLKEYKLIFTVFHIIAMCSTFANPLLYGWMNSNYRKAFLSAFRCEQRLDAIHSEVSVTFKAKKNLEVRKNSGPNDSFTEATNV
# RAM inhibit = inhibitors of the yeast RAM network, primary screen, dse1pr::URA3 reporter, 5-FOA selection | AID 868, 2007 | inhibition, % at 50 µM | S. cerevisiae dse1pr::URA3 reporter, 5-FOA growth OD615, 2 d; analog-sensitive cbk1-as2 kinase mutant strain | 1.8% of 190,000 active;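 active means inhibition above a set limit, 3 SD over mean compound inhibition, cut at about 8.4% in these data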;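 further: 0% = DMSO-only wells with no growth and 100% = 10 µM 1-NA-PP1 full growth; inhibition rescues growth on 5-FOA so higher OD means more RAM inhibition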
# NPY-Y1 antag = NPY-Y1 receptor antagonists, primary screen, cell-based | Neuropeptide Y receptor type 1 (Homo sapiens), P25929 | inhibition, % at 3.6 µM | HEK293-CNG Y1 cells, membrane potential fluorescence; NPY at EC95, then isoproterenol | 1% of 200,000 active;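 active means inhibition above the campaign mean inhibition of all tested compounds plus 3 SD, cut at about 20% in these data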;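 further: 0% = DMSO wells given NPY plus isoproterenol and 100% = isoproterenol alone without NPY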
#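 Assay system: HEK293 cells with Y1 receptor plus CNG channel | Probe or stimulus: NPY (25 nM), isoproterenol (1 µM), Ro 20-1724 (25 µM) | Timing: Compound incubation 1 h at room temperature, readout 45 min post-stimulation | Measured by: Membrane-potential fluorescent dye readout | Benchmarks: High control isoproterenol alone, low control NPY with isoproterenol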
# Insulin prom inh = inhibitors of insulin promoter-driven GFP, primary screen, imaging, TRM-6 cells, eGFP reporter, cell count; reporter expression induced with tamoxifen; inhibition, % at 2 µM; 0.9% of 130,000 active; AID 1273, 2008;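 active means inhibition above the mean plus 3 SD, with well images judged a real hit on visual review, cut at about 60% in these data, passing the limit was not always enough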
# NPY-Y1 PAM-ag = NPY-Y1 receptor potentiators or agonists, primary screen, cell-based | activation, % at 3.6 µM | 0.37% of 220,000 active | Neuropeptide Y receptor type 1 (Homo sapiens), P25929 | NPY-Y1 expressing cells, potentiator/agonist activation | AID 1304, 2008; in the data active means activation above about 33%, passing the limit was not always enough;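 further: cells stimulated with NPY at EC10 then isoproterenol at EC100; 0% = low agonist plus stimulus and 100% = saturating agonist plus stimulus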
# NPY-Y2 antag = NPY-Y2 receptor antagonists, primary screen, cell-based; 0.99% of 140,000 active; inhibition, % at 2.7 µM; Neuropeptide Y receptor type 2 (Homo sapiens), P49146; NPY-Y2 expressing cells, antagonist mode; in the data active means inhibition above about 17%;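 further: 0% = vehicle with agonist challenge and 100% = reference antagonist with challenge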
# NPY1 antag ctr = NPY-Y1 receptor antagonists, selectivity check, counter-screen for NPY-Y2 antagonist project, cell-based | shares compounds with NPY-Y2 antag | cell-based NPY-Y1 antagonism counterscreen | inhibition, % at 3.6 µM | 19% of 710 active | AID 1256, 2008; in the data active means inhibition above about 20%;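 further: cells challenged with NPY then isoproterenol with cAMP sensed through a CNG channel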
# NPY-Y2 ant conf = NPY-Y2 receptor antagonists, retest of hits, confirmation, HEK293-CNG cells, membrane potential fluorescence, triplicate | HEK293 NPY-Y2 CNG channel | 32% of 710 active | shares compounds with NPY-Y2 antag | AID 1257, 2008 | inhibition, % at 2.8 µM;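 active means mean inhibition of triplicate wells above the hit cutoff set in the primary screen, cut at about 17% in these data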;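 further: 0% = DMSO with NPY challenge and 100% = BIIE0246 high control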
# RAM 5-FOA = 5-FOA growth of efflux-deficient control yeast, dose response, counter-screen for RAM network inhibitor project, S. cerevisiae, OD615. 1,200 tested, under 10 active. AID 1305, 2008. max inhibition, %. S. cerevisiae efflux-deficient reporter strain, 5-FOA growth OD615, 2 days. shares compounds with RAM inhibit; call rule not given here;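 further: plate controls were vehicle for no effect and reference inhibitor for full effect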
# The depositor's hits bear a star; i = inactive; u = inconclusive; x = no result given. An excerpt weighted towards active compounds, which were near 3.8% of everything screened.
SMILES,NPY2 pot ag,RAM inhibit,NPY-Y1 antag,Insulin prom inh,NPY-Y1 PAM-ag,NPY-Y2 antag,RAM 5-FOA,others
Cc1ccc(NS(=O)(=O)c2cc(C(=O)NCc3ccccn3)ccc2Cl)cc1,-5,1,3,x,5,3,x,
N#Cc1ccc(-c2cccnc2)nc1SCc1ccc(Cl)c(Cl)c1,10,13*,4,x,2,27*,11,NPY1 antag ctr=19;NPY-Y2 ant conf=21*
Cc1ccc(Nc2c(-c3ccc(N4CCOCC4)cc3)nc3cnccn23)cc1,4,x,x,x,14,x,x,
CSc1ccc(Cl)c(C(=O)NCCOc2cc(C)ccc2C(C)C)c1,-36,13*,0,21,-16,17*,2,NPY1 antag ctr=6;NPY-Y2 ant conf=7
Cc1cc(C)cc(OCc2nnc(SCC(=O)c3ccccc3)o2)c1,-1,8,13,10,-57,6,x,
Cc1nnc(SCC(=O)Nc2ccc(N(C)C)cc2)n(N)c1=O,13,2,1,-17,10,x,x,
Cc1ccc(CNC(=O)CNC(=S)N(Cc2ccccc2)Cc2ccccc2F)cc1,-20,12*,-3,x,-31,x,4,
CCNc1ccc2noc3c2c1C(=O)c1ccccc1-3,49*,20*,15,-371,72*,45*,9,NPY1 antag ctr=15;NPY-Y2 ant conf=8
COc1ccc2nc(SCc3nc(N)nc(Nc4ccccc4)n3)[nH]c2c1,-14,4,-3,x,12,1,x,
Cn1c(=O)[nH]c(=O)c2c1nc(Sc1ccccc1)n2CCc1ccccc1,12,1,-1,x,-4,2,2,
C/C(=C\C(=O)c1ccc(Br)cc1)NCc1ccc(C)cc1,-4,2,11,-22,3,21*,x,NPY1 antag ctr=8;NPY-Y2 ant conf=10
O=C(Nc1ccc(N2CCN(C(=O)c3ccco3)CC2)cc1)c1ccc2c(c1)OCO2,2,2,-2,66,12,2,x,
N#Cc1nc(COc2ccccc2)oc1N1CCN(c2cccc(Cl)c2)CC1,-17,12*,-2,38,-11,1,3,
O=S(=O)(Nc1ccc(S(=O)(=O)Nc2cccc3ccccc23)cc1)c1ccccc1,4,8,0,19,-4,8,x,
CCCOc1ccc(/C=C2\SC(=S)N(CC3CCCO3)C2=O)cc1 (stereo not given),2,17*,14,16,-3,6,7,
COC(=O)c1ccc(Cl)cc1NC(=O)/C=C/c1ccc(C)o1,-8,13*,-2,4,2,5,4,
CCC(Oc1ccc2c(=O)c(-c3ccccc3OC)coc2c1)C(=O)OCc1ccccc1 (stereo not given),-18,22*,2,30,-17,37*,2,NPY1 antag ctr=6;NPY-Y2 ant conf=66*
O=C(Oc1cccnc1)c1ccccc1[N+](=O)[O-],-21,1,0,u,-32,2,x,
O=C(/C=C\Nc1ccc(S(=O)(=O)Nc2ncccn2)cc1)c1ccccc1,-14,x,x,x,6,x,x,
Cc1ccc(C(=O)CSc2nnc(COc3cc(C)cc(C)c3)o2)cc1,1,12*,7,-21,-5,21*,1,NPY1 antag ctr=13;NPY-Y2 ant conf=20*
CCn1c(C)c(C(C)=O)cc(C#N)c1=O,-8,0,4,x,4,x,x,
O=C(NCc1ccc(F)cc1)c1ccc(S(=O)(=O)Nc2cccc(C(F)(F)F)c2)cc1,37*,13*,-10,-34,48*,-1,2,
CN(Cc1ccccc1)C(=O)CCC(=O)N(C)Cc1ccccc1,12,0,-1,-36,15,4,x,
CCOC(=O)c1c[nH][nH]c1=O,3,x,x,x,0,x,x,
CCOc1ccc(-c2nn(-c3ccccc3)cc2/C=C2\SC(=S)N(Cc3ccco3)C2=O)cc1,0,12*,-2,x,-20,-1,2,
SMILES,NPY2 pot ag,RAM inhibit,NPY-Y1 antag,Insulin prom inh,NPY-Y1 PAM-ag,NPY-Y2 antag,RAM 5-FOA,others
COC(=O)c1ccsc1NC(=O)c1cccc(OC)c1,-25,3,10,x,-25,x,x,
Cc1cccc(OCc2nnc(SCC(=O)c3ccccc3)o2)c1,-23,12*,14,-55,-24,12,2,
Clc1ccc(CSc2nnc(/C=C/c3ccccc3)o2)cc1,-9,13*,1,0,-19,18*,2,NPY1 antag ctr=24*;NPY-Y2 ant conf=21*
CCc1ccccc1NC(=O)/C(C#N)=C\c1ccc(Sc2ccccc2)o1,-30,4,14,3,-62,8,x,
Cc1cc(Br)ccc1NC(=O)CNC(=O)CN1C(=O)NC2(CCCCCC2)C1=O,23,3,-6,x,27,-1,x,
CCc1nnc(NC(=O)CCC(=O)N2CCN(C3c4ccccc4-c4ccccc43)CC2)s1,7,-1,0,-7,5,8,x,
O=S(=O)(Cc1ccc(Cl)cc1)Nc1ccc(Cl)cn1,-28,2,13,x,-16,x,x,
CC(=O)Oc1ccc2occ(/C=N/c3cc(=O)[nH]c(=S)[nH]3)c(=O)c2c1,-19,x,x,x,12,x,x,
N#Cc1nc(COc2cccc(Cl)c2)oc1N1CCN(c2ccccc2)CC1,-18,16*,8,24,-20,25*,3,NPY1 antag ctr=15;NPY-Y2 ant conf=20*
COc1cccc(OCCNc2cc(N3CCOCC3)ccc2[N+](=O)[O-])c1,0,12*,4,-30,-43,1,1,
CNS(=O)(=O)c1cccc(C(=O)OCc2csc(-c3ccccc3)n2)c1,0,16*,-7,-38,-18,3,1,
O=C(CSc1nc2ccccc2o1)NCCOc1ccccc1,-25,0,10,x,-46,7,x,
CC1=C(C(=O)OC(C)C)C(c2cn(-c3ccccc3)nc2-c2cccs2)NC(=O)N1 (stereo not given),-10,-1,-7,7,-12,0,x,
CCN(CC)c1ccc(C(=O)OCC(=O)Nc2ccccc2-c2ccccc2)cc1,0,22*,6,47,-29,21*,5,NPY1 antag ctr=12;NPY-Y2 ant conf=11

# Bioassay records deposited in PubChem by several laboratories.
